Reference: PMC5388420 (Nucleic Acids Research, 2016)
Read-outs that look alike come from different tables or passages of the source.

Legend:
5΄ppp10L hairpin RNA [1] = conditions: presence of either ATPγS or ADP; ref [22]; cited from earlier work
5΄ppp10L RNA hairpin = assay: NADH coupled ATPase activity assay; format: biochemical; conditions: for K M,RNA / k cat: steady state ATPase activity; for K M,RNA: 5΄ppp10L
Summary of the method: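 Coupled NADH assay: 10 nM RIG-I in 25 mM MOPS pH 7.4, 150 mM NaCl, 5 mM DTT with 1 mM NADH, 100 U/ml lactate dehydrogenase, 500 U/ml pyruvate kinase and 2.5 mM PEP. The hairpin was added as a 12-point series (~0.5–500 nM, diluted in MES pH 6.0/EDTA) and incubated ≥2 h at RT. Reactions were started with 5 mM ATP/5 mM MgCl2, and NADH absorbance loss was followed for 10 min. Mean velocities were plotted against RNA concentration.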

[2] = MANT-ATP binding by stopped flow fluorescence spectroscopy; conditions: for Kd: read-out: MANT-ATP binding Kd (calc., koff/kon)
[3] = target: FAM-labeled 10 base pair RNA hairpin (OH10L); assay: Equilibrium fluorescent RNA binding assay; conditions: read-out: Equilibrium RNA binding Kd, OH10L
Summary of the method: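 Recombinant hRIG-I was expressed from pET-SUMO in E. coli Rosetta II (DE3) and purified by nickel, heparin and Superdex 200 chromatography. 6-FAM was attached via the amino-modified UUCG tetraloop, with 2 nM hairpin final. Buffer: 25 mM MOPS pH 7.4, 150 mM NaCl, 5 mM DTT, 0.01% Triton X-100. Protein was titrated over 12 points (1.5–1500 nM) and equilibrated 2 h at RT. Polarization was read at ex 485/em 528 (G = 0.87), 2 wells × 3 reads, and fit one-site total binding. Three experiments gave mean and SD.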

[4] = system: IFN-β/FireflyLuc reporter in HEK 293T cells; assay: IFN-β induction dual luciferase assay; format: cell-based; conditions: for Maximum IFN-β Production, 5΄OH10L: HEK 293T cells challenged with 5΄OH10L; for Maximum IFN-β Production, 5΄ppp10L: HEK 293T cells challenged with 5΄ppp10L; for Maximum IFN-β Production, PIC: HEK 293T cells challenged with poly(I:C); for Maximum IFN-β Production, Mock: HEK 293T cells, mock challenge (no exogenous RNA)
5΄ppp10L hairpin RNA [5] = assay: RNA dissociation rate constant measurements; format: binding
Summary of the method: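 RIG-I was pre-incubated equimolar with Cy3-labeled hairpin for 2–6 h at RT, then rapidly mixed with 100-fold excess unlabeled hairpin trap (2000 points). Nucleotide (3 mM ATPγS or ADP) plus MgCl2 was included with the trap. Excitation was 515 nm with emission ≥570 nm. 4–6 averaged traces were fit double-exponential for amplitudes and k1/k2.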

[6] = from 5΄ppp10L, nucleotide: ADP (3 mM)
[7] = from 5΄ppp10L, nucleotide: ATPγS (3 mM)
[8] = from 5΄ppp10L, nucleotide: None

Kd ([2]; protein bound to OH10L) [µM]	Kd [3] [µM]	Kd ([2]; protein bound to 5΄ppp10L) [µM]	Molecule	K M,RNA (5΄ppp10L RNA hairpin)	k cat (5΄ppp10L RNA hairpin; stimulated by 5΄ppp10L)	Maximum IFN-β Production, 5΄OH10L [4] [Firefly Luc/Renilla Luc]	Maximum IFN-β Production, 5΄ppp10L [4] [Firefly Luc/Renilla Luc]	Maximum IFN-β Production, PIC [4] [Firefly Luc/Renilla Luc]	Maximum IFN-β Production, Mock [4] [Firefly Luc/Renilla Luc]	Amplitude of k 1 (5΄ppp10L hairpin RNA [5]; [7]) [%]	Amplitude of k 2 (5΄ppp10L hairpin RNA [5]; [7]) [%]	k 1 (RNA dissociation rate constant) (5΄ppp10L hairpin RNA [5]; [7])	k 2 (RNA dissociation rate constant) (5΄ppp10L hairpin RNA [5]; [7])	Amplitude of k 1 (5΄ppp10L hairpin RNA [5]; [8]) [%]	Amplitude of k 2 (5΄ppp10L hairpin RNA [5]; [8]) [%]	k 1 (RNA dissociation rate constant) (5΄ppp10L hairpin RNA [5]; [8])	k 2 (RNA dissociation rate constant) (5΄ppp10L hairpin RNA [5]; [8])	also measured
136 ± 6	0.017 ± 0.001	–	WT RIG-I: Wild-type human RIG-I (hRIG-I), innate immune receptor and RNA-stimulated ATPase, recombinant or expressed from pUNO-hRIG-I (protein, UniProt O95786 1-925, looked up) Antiviral innate immune …: MTTEQRRSLQAFQDYIRKTLDPTYILSYMAPWFREEEVQYIQAEKNNKGPMEAATLFLKFLLELQEEGWFRGFLDALDHAGYSGLYEAIESWDFKKIEKLEEYRLLLKRLQPEFKTRIIPTDIISDLSECLINQECEEILQICSTKGMMAGAEKLVECLLRSDKENWPKTLKLALEKERNKFSELWIVEKGIKDVETEDLEDKMETSDIQIFYQEDPECQNLSENSCPPSEVSDTNLYSPFKPRNYQLELALPAMKGKNTIICAPTGCGKTFVSLLICEHHLKKFPQGQKGKVVFFANQIPVYEQQKSVFSKYFERHGYRVTGISGATAENVPVEQIVENNDIIILTPQILVNNLKKGTIPSLSIFTLMIFDECHNTSKQHPYNMIMFNYLDQKLGGSSGPLPQVIGLTASVGVGDAKNTDEALDYICKLCASLDASVIATVKHNLEELEQVVYKPQKFFRKVESRISDKFKYIIAQLMRDTESLAKRICKDLENLSQIQNREFGTQKYEQWIVTVQKACMVFQMPDKDEESRICKALFLYTSHLRKYNDALIISEHARMKDALDYLKDFFSNVRAAGFDEIEQDLTQRFEEKLQELESVSRDPSNENPKLEDLCFILQEEYHLNPETITILFVKTRALVDALKNWIEGNPKLSFLKPGILTGRGKTNQNTGMTLPAQKCILDAFKASGDHNILIATSVADEGIDIAQCNLVILYEYVGNVIKMIQTRGRGRARGSKCFLLTSNAGVIEKEQINMYKEKMMNDSILRLQTWDEAVFREKILHIQTHEKFIRDSQEKPKPVPDKENKKLLCRKCKALACYTADVRVIEECHYTVLGDAFKECFVSRPHPKPKQFSSFEKRAKIFCARQNCSHDWGIHVKYKTFEIPVIKIESFVVEDIATGVQTLYSKWKDFHFEKIPFDPAEMSK	10.0 ± 1.0 nM	18.2 ± 0.3 ATP/RIG-I•s	3.8 ± 0.3	20.1 ± 1.7	59.2 ± 15	0.99 ± 0.4	–	–	–	–	–	–	–	–	increase in the rate of dissociation from 5΄ppp10L (5΄ppp10L hairpin RNA [1]): 5 fold; kcat (RNA-stimulated ATPase activity) (5΄ppp10L RNA hairpin; stimulated by 5΄ppp10L): 18.2 s⁻¹
75 ± 5	0.023 ± 0.0018	82 ± 6	S411A: RIG-I variant with mutation S411A within conserved helicase Motif III; constitutively signaling (protein, UniProt O95786 1-925, looked up, variant S411A) Antiviral innate immune …: MTTEQRRSLQAFQDYIRKTLDPTYILSYMAPWFREEEVQYIQAEKNNKGPMEAATLFLKFLLELQEEGWFRGFLDALDHAGYSGLYEAIESWDFKKIEKLEEYRLLLKRLQPEFKTRIIPTDIISDLSECLINQECEEILQICSTKGMMAGAEKLVECLLRSDKENWPKTLKLALEKERNKFSELWIVEKGIKDVETEDLEDKMETSDIQIFYQEDPECQNLSENSCPPSEVSDTNLYSPFKPRNYQLELALPAMKGKNTIICAPTGCGKTFVSLLICEHHLKKFPQGQKGKVVFFANQIPVYEQQKSVFSKYFERHGYRVTGISGATAENVPVEQIVENNDIIILTPQILVNNLKKGTIPSLSIFTLMIFDECHNTSKQHPYNMIMFNYLDQKLGGSSGPLPQVIGLTAAVGVGDAKNTDEALDYICKLCASLDASVIATVKHNLEELEQVVYKPQKFFRKVESRISDKFKYIIAQLMRDTESLAKRICKDLENLSQIQNREFGTQKYEQWIVTVQKACMVFQMPDKDEESRICKALFLYTSHLRKYNDALIISEHARMKDALDYLKDFFSNVRAAGFDEIEQDLTQRFEEKLQELESVSRDPSNENPKLEDLCFILQEEYHLNPETITILFVKTRALVDALKNWIEGNPKLSFLKPGILTGRGKTNQNTGMTLPAQKCILDAFKASGDHNILIATSVADEGIDIAQCNLVILYEYVGNVIKMIQTRGRGRARGSKCFLLTSNAGVIEKEQINMYKEKMMNDSILRLQTWDEAVFREKILHIQTHEKFIRDSQEKPKPVPDKENKKLLCRKCKALACYTADVRVIEECHYTVLGDAFKECFVSRPHPKPKQFSSFEKRAKIFCARQNCSHDWGIHVKYKTFEIPVIKIESFVVEDIATGVQTLYSKWKDFHFEKIPFDPAEMSK	5.0 ± 1 nM	5.1 ± 0.4 ATP/RIG-I•s	19.5 ± 3.8	56.6 ± 10.8	209.8 ± 17	3.5 ± 0.5	42	58	68 ± 0.9 × 10^−3 s^−1	2 ± 0.04 × 10^−3 s^−1	52	48	45 ± 0.2 × 10^−3 s^−1	4 ± 0.1 × 10^−3 s^−1	greater affinity for MANT-ATP relative to WT ([2]; protein bound to OH10L): 2 fold; Amplitude of k 1 (5΄ppp10L hairpin RNA [5]; [6]): 62%; Amplitude of k 2 (5΄ppp10L hairpin RNA [5]; [6]): 38%; k 1 (RNA dissociation rate constant) (5΄ppp10L hairpin RNA [5]; [6]): 70 ± 0.9 × 10^−3 s^−1; k 2 (RNA dissociation rate constant) (5΄ppp10L hairpin RNA [5]; [6]): 6 ± 0.1 × 10^−3 s^−1; effect of nucleotide on the rate of dissociation from 5΄ppp10L (5΄ppp10L hairpin RNA [5]; saturating nucleotide (ATPγS, ADP)): did not significantly change
–	0.041 ± 0.0018	110 ± 8	S411L: RIG-I Motif III variant, serine 411 mutated to leucine, annotated in tumor samples (protein, UniProt O95786 1-925, looked up, variant S411L) Antiviral innate immune …: MTTEQRRSLQAFQDYIRKTLDPTYILSYMAPWFREEEVQYIQAEKNNKGPMEAATLFLKFLLELQEEGWFRGFLDALDHAGYSGLYEAIESWDFKKIEKLEEYRLLLKRLQPEFKTRIIPTDIISDLSECLINQECEEILQICSTKGMMAGAEKLVECLLRSDKENWPKTLKLALEKERNKFSELWIVEKGIKDVETEDLEDKMETSDIQIFYQEDPECQNLSENSCPPSEVSDTNLYSPFKPRNYQLELALPAMKGKNTIICAPTGCGKTFVSLLICEHHLKKFPQGQKGKVVFFANQIPVYEQQKSVFSKYFERHGYRVTGISGATAENVPVEQIVENNDIIILTPQILVNNLKKGTIPSLSIFTLMIFDECHNTSKQHPYNMIMFNYLDQKLGGSSGPLPQVIGLTALVGVGDAKNTDEALDYICKLCASLDASVIATVKHNLEELEQVVYKPQKFFRKVESRISDKFKYIIAQLMRDTESLAKRICKDLENLSQIQNREFGTQKYEQWIVTVQKACMVFQMPDKDEESRICKALFLYTSHLRKYNDALIISEHARMKDALDYLKDFFSNVRAAGFDEIEQDLTQRFEEKLQELESVSRDPSNENPKLEDLCFILQEEYHLNPETITILFVKTRALVDALKNWIEGNPKLSFLKPGILTGRGKTNQNTGMTLPAQKCILDAFKASGDHNILIATSVADEGIDIAQCNLVILYEYVGNVIKMIQTRGRGRARGSKCFLLTSNAGVIEKEQINMYKEKMMNDSILRLQTWDEAVFREKILHIQTHEKFIRDSQEKPKPVPDKENKKLLCRKCKALACYTADVRVIEECHYTVLGDAFKECFVSRPHPKPKQFSSFEKRAKIFCARQNCSHDWGIHVKYKTFEIPVIKIESFVVEDIATGVQTLYSKWKDFHFEKIPFDPAEMSK	Inactive	Inactive	–	7.8 ± 1.5	1.8 ± 0.4	0.2 ± 0.01	81	19	210 ± 1 × 10^−3 s^−1	10 ± 0.1 × 10^−3 s^−1	52	48	27 ± 0.2 × 10^−3 s^−1	2 ± 0.04 × 10^−3 s^−1	stimulation of koff^RNA by ATPγS (5΄ppp10L hairpin RNA [5]; from 5΄ppp10L): 7.8 fold; loss in IFN-β activation relative to WT ([4]; HEK 293T cells challenged by 5΄ppp10L): 3 fold; loss in IFN-β activation relative to WT ([4]; HEK 293T cells challenged by poly I:C): 31 fold
